Source: PubChem BioAssay
CYP2C19 activ – cytochrome P450 2C19 (human) activation. P33261. recombinant CYP2C19, luciferin-H EGE luminescence; stronger effect = higher value; 0 = fully inhibited enzyme, 1 = untreated enzyme. activation factor at 5 µM. 96,000 tested, under 10 active;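 active = activation factor of at least 2 at 5 µM in the primary screen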;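 also: 0 = wells with 2.5 mM tranylcypromine and 1 = vehicle-only wells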
Target sequence (P33261 whole entry, looked up): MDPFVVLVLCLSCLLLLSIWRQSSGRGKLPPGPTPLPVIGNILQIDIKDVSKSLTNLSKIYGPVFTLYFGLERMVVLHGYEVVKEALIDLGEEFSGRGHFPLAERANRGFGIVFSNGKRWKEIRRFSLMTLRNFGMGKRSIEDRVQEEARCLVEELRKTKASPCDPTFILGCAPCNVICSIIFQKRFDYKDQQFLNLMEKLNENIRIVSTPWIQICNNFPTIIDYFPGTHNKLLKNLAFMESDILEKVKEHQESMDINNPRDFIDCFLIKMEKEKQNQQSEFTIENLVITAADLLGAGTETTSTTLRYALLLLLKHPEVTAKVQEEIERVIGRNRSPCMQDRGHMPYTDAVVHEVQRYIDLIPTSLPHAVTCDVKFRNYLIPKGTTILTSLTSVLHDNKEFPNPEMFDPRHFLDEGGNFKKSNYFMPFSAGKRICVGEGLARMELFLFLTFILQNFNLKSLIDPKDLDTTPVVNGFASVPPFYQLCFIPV
E coli WT exp – E. coli BW25113 growth inhibition, expanded screen; 98,000 compounds, 0.15% hits; growth inhibition, % at 100 µM; OD600 absorbance;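 active = growth inhibition above about 50% at one test dose, limit read from the data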;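 also: growth measured after 20 h incubation at 37 °C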
CYP2C9 inhib – inhibitors of human CYP2C9; P11712; CYP2C9 Supersomes, luciferin-H conversion, luminescence; inhibition, % at 5 µM; 96,000 compounds, 20% hits; AID 777;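 active = blocking of liver enzyme CYP2C9 beyond about 50% at 5 µM, limit read from the data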
Ecoli tolC – E. coli tolC mutant growth inhibition. E. coli BW25113 tolC mutant growth, OD615. growth inhibition, % at 10 µM (by protocol). 65,000 compounds, 2.2% hits;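 active = growth inhibition at or above a cutoff equal to the mean over every tested compound plus 3 SD, cut at about 60% in these data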;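 also: growth measured after 20 h incubation at 37 °C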
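test system = E. coli BW25113 ΔtolC::kan bacteria | medium = LB with kanamycin 50 µg/mL | signal = OD at 615 nm | schedule = 37 °C, 20 h exposure | evaluation = % inhibition of E. coli growth | compound dosing = one dose of 10 µM final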
CYP2C19 inhib – blocks human cytochrome P450 2C19 | P33261 | CYP2C19 Supersomes, luciferin-H EGE luminescence, 30 min | inhibition, % at 5 µM | 96,000 compounds, 21% hits | AID 778;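 active = CYP2C19 inhibition above a set limit at 5 µM in the primary screen, cut at about 50% in these data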;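 also: plate controls were negative control wells for no effect and 2.5 mM tranylcypromine positive control for full effect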
CYP2C9 activ – CYP2C9 (human) activation. activation factor at 5 µM. P11712. 96,000 compounds, 1.4% hits. recombinant CYP2C9, luciferin-H conversion, luminescence; stronger effect = higher value; factor 1 = untreated enzyme, 0 = blocked. AID 1024;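 active = activation factor of 2 or more for CYP2C9 at a 5 µM dose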;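 also: 0 = sulfaphenazole-blocked wells and 1 = vehicle-only wells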
The depositor's hits bear a star; x = no result given. This is a sample that favours compounds with a hit; in the whole collection about 29% have one here.

SMILES	CYP2C19 activ	E coli WT exp	CYP2C9 inhib	Ecoli tolC	CYP2C19 inhib	CYP2C9 activ
O=C(Nc1ccccc1)N1CCCC2CCCCC21 (stereo not drawn)	0.6	9	-1	18	37	1
O=C(NCC(=O)N(c1ccccc1)C(C(=O)NCC1CCCO1)c1ccccc1)c1ccco1 (stereo not drawn)	0.9	4	-18	2	14	1.2
C#CCOc1c(Br)cc(/C=N/O)cc1OCC	0.5	0	72*	x	47	0.3
CCSc1nnc(NC(=O)C(C(F)(F)F)C(F)(F)F)s1	1	-7	18	1	-4	0.8
COc1ccc(OC)c(NC(=O)CCNS(=O)(=O)c2cccs2)c1	x	x	x	4	x	x
Cc1cc(-c2nnc(SCc3cccnc3)o2)no1	0.6	0	28	-7	38	0.7
Cc1cccc(NC(=O)CCc2ccc(S(=O)(=O)NC3CCCCC3)cc2)c1	0.8	-8	60*	x	15	0.4
CCOC(=O)C1=C(C)C(c2ccccc2OC)NC(=O)N1 (stereo not drawn)	1	-8	-3	x	4	1
CCOC(=O)c1cccc(NC(=O)C2CCCN(S(=O)(=O)c3c(C)n[nH]c3C)C2)c1 (stereo not drawn)	0.3	0	88*	2	66*	0.1
Cc1ccccc1OCCCC(=O)Nc1ccc(Br)cc1	0.9	-4	0	x	14	1
COC(=O)c1cc(CC(=O)c2ccc(O)cc2O)c(C)o1	0.1	18	54*	36	94*	0.5
CCOC(=O)c1cnc(Nc2nc3ccccc3o2)nc1C	0.1	-2	58*	x	88*	0.4
Cc1ccc(C(=O)CSc2nnc(-c3ccco3)n2CC2CCCO2)cc1 (stereo not drawn)	0.8	6	2	-15	21	1
COC(=O)c1ccc(CSc2nc3c(c(=O)n2-c2ccc(F)cc2)SCC3)o1	x	x	x	19	x	x
CCOC(=O)Cc1csc(NC(=O)c2ccc(OC)c(OC)c2)n1	0.8	-4	22	x	17	0.8
CCc1ccc(NS(=O)(=O)c2ccc3[nH]cc(C(=O)NCC4CCCO4)c(=O)c3c2)cc1 (stereo not drawn)	x	2	x	57	x	x
CC1(C)CC2CC(C)(CN2C(=O)CN2C(=O)c3ccccc3C2=O)C1 (stereo not drawn)	1.1	-1	-19	5	-6	1.2
CCOC(=O)N1CCN(C(=O)CS(=O)(=O)c2cn(Cc3ccccc3Cl)c3ccccc23)CC1	0.9	3	30	x	14	0.7
CCOC(=O)N1CCN(S(=O)(=O)c2cccc3nsnc23)CC1	0.2	8	19	-8	76*	0.8
O=C1[C@@H]2[C@H](C(=O)N1Cc1ccco1)[C@H]1C=C[C@@H]2C1	0.8	9	19	x	22	0.8
CCOc1ccc(NC(=O)Cn2c(=O)oc3ccccc32)cc1	0.7	3	-6	x	26	1.1
COc1ccc2nc(NC(=O)CSc3nnnn3C3CCCCC3)sc2c1	0.9	7	13	69*	13	0.9
CCOc1ccccc1NC(=O)N1CCCC1C(=O)Nc1ccc(-n2cnnn2)c(C)c1 (stereo not drawn)	0.3	-6	79*	10	70*	0.2
Cn1c2ccccc2c2ncn(Cc3ccco3)c(=O)c21	0.3	-10	60*	8	69*	0.4
O=c1c2ccccc2nc(SCc2nc3ccccc3s2)n1Cc1ccco1	0.8	-16	55*	8	16	0.5
SMILES	CYP2C19 activ	E coli WT exp	CYP2C9 inhib	Ecoli tolC	CYP2C19 inhib	CYP2C9 activ
COc1ccc(NC(=O)CN2CCN(CC(=O)Nc3ccc4c(c3)OCO4)CC2)cc1	0.8	5	18	-5	18	0.8
COc1ccc(Cn2c(N)c(C#N)c3nc4ccccc4nc32)cc1	0.8	-9	26	x	20	0.7
O=c1c2c3c(sc2n2cnnc2n1Cc1ccccc1)CN(Cc1ccccc1)CC3	0.3	x	74*	-1	66*	0.3
CC(=O)Nc1ccc(S(=O)(=O)N2CCC(NC(C)=O)(c3cccc(F)c3)CC2)cc1	0.1	x	75*	-19	93*	0.3
Cc1c(=O)n(OCc2c(F)cccc2F)c2ccccc2[n+]1[O-]	x	x	x	-4	x	x
O=C(Nc1ccc(S(=O)(=O)NCCc2ccccc2)cc1)c1ccc(Br)o1	1.1	-3	4	-5	-11	1
COC(=O)c1ccc(C(=O)OC)c(NC(=O)c2cnc3n(c2=O)CCS3)c1	x	-10	x	-17	x	x
O=C(Nc1cccc(Cl)c1)N(CCN1CCOCC1)Cc1ccccc1F	0.6	22	92*	x	40	0.1
Cc1cc(C(=O)CN2C(=O)c3cccc(N)c3C2=O)c(C)n1Cc1cccs1	0.1	-7	-138	x	91*	2.4*
Cc1ccccc1NC(=O)Nc1ccccc1Br	0.9	-7	3	x	12	1
O=C(Cn1c(=O)oc2cc(S(=O)(=O)N3CCCC3)ccc21)Nc1cccc(C(F)(F)F)c1	1.1	1	31	1	-5	0.7
Cc1nc(SCC(=O)Nc2ccccc2)c2oc3ccccc3c2n1	0.5	1	80*	-4	51*	0.2
CCN(CC)C(=O)C1CCCN(C(=O)Nc2ccc3nsnc3c2)C1 (stereo not drawn)	0.4	-5	25	-5	59*	0.8
c1ccc(OCc2nn3c(-c4ccncc4)nnc3s2)cc1	0	-4	80*	-36	99*	0.2
Cc1cc(Cl)ccc1OCCCC(=O)N1CCOCC1	0	-13	-79	1	98*	1.8
O=C(O)c1cc(-c2ccccn2)n[nH]1	1.1	4	-9	x	-14	1.1
CC(C)NC1=C(Cl)C(=O)c2ccccc2C1=O	0.1	21	35	x	90*	0.7
O=[N+]([O-])c1nn(-c2ccccc2)n(O)c1=NCc1ccc2c(c1)OCO2	0.2	8	53*	x	77*	0.5
CCOC(=O)c1ccc(NC(=O)CN(c2ccc(C)cc2)S(=O)(=O)c2c(C)nn(C)c2C)cc1	0.7	-6	22	x	26	0.8
Cc1ccc2[nH]c3c(N4CCN(Cc5ccccc5)CC4)ncnc3c2c1	0.2	5	95*	1	78*	0.1
CNC(=O)NC(=O)CSc1nc2cc(C(=O)OC)ccc2c(=O)n1-c1ccccc1	1	-6	15	-5	-1	0.8
Cc1nn(-c2ccccc2)c(C)c1NC(=O)COc1ccc2ccccc2c1	0.3	10	-24	x	74*	1.2
O=C(Nc1ccc2c(c1)oc1ccccc12)c1ccc(Br)o1	0.8	-17	-16	1	18	1.2
Cn1c(=O)c(=O)n(C)c2cc(S(=O)(=O)N3CCN(Cc4ccccc4)CC3)ccc21	1	-5	51*	-8	-2	0.5
COc1ccc(Cc2nc(-c3ccc(Br)o3)no2)cc1OC	0.1	9	65*	6	88*	0.4
CCOc1ccc(C(=O)CSc2nnc(N)s2)cc1	0.4	2	34	0	58*	0.7
Cc1nc2c(C#N)c[nH]n2c(=O)c1Cc1ccccc1	0.9	-11	63*	x	13	0.4
COC(=O)c1ccc(CSc2ncnc3c2nnn3-c2ccc(F)cc2)o1	0.9	-7	5	17	9	1
